Measured values published in ChEMBL document CHEMBL1138388, “Chemically programmed antibodies: endothelin receptor targeting CovX-Bodies” (Bioorg Med Chem Lett, 2007).
pIC50: −log10 of the molar value. Activity calls are given as the source filed them. The rule behind the calls is not given here.

Columns and labels:
Endothelin-1 receptor = target: T1, Endothelin-1 receptor (Homo sapiens, UniProt P25101); assay: Displacement of [125I]ET1 from human ETA receptor expressed in CHO cells; assay type: cell-based
T1 sequence (P25101 whole entry): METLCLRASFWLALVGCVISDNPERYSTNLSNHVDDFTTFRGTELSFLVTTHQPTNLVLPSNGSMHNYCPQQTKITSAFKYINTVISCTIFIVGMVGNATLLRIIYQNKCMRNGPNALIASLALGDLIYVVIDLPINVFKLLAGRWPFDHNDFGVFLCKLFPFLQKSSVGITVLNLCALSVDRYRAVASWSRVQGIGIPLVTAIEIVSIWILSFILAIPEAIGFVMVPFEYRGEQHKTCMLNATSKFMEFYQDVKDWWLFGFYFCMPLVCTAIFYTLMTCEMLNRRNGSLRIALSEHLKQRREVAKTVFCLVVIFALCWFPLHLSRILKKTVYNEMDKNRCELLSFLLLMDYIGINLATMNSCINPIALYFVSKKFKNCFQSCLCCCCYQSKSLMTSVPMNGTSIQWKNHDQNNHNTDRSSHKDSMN
In short: (§1)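 Competitive binding against 125I-labeled ET-1 on CHO cells stably expressing human ETA or ETB receptor. Six concentrations, 1 µM to 10 pM, at least three measurements each. IC50 taken from the means.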

PC-3 [1] = assay: Inhibition of tumor growth in human PC3 cells xenografted mouse at 2 mg/kg after 31 days; assay type: functional; details: PC-3, 744 h
In short: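 PC-3 prostate cancer xenograft. Dosing at 2 mg/kg […]. Tumor volume growth inhibition read at day 31 against vehicle control. Significance by one-way ANOVA with Dunnett's test to vehicle.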

[2] = target: T2, Endothelin receptor type B (Homo sapiens, UniProt P24530); assay: Displacement of [125I]ET1 from human ETB receptor expressed in CHO cells; assay type: cell-based; in short: as §1
T2 sequence (P24530 whole entry): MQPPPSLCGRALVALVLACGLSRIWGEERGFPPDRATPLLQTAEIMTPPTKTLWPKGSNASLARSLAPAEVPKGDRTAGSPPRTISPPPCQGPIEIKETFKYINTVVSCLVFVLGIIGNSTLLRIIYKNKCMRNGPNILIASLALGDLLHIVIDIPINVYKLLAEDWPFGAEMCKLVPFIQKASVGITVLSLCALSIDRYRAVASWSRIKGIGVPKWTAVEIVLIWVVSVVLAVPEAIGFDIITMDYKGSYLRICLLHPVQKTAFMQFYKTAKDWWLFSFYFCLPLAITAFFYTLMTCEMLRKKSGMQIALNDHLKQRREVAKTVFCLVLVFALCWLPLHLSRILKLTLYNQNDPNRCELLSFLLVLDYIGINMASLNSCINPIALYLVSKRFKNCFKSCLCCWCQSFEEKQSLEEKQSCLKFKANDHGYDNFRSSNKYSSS

Homo sapiens = organism: Homo sapiens; assay: Selectivity for human ETA receptor over human ETB receptor
PC-3 [3] = assay: Inhibition of tumor growth in PC3 cells xenografted mouse at 0.25 mg/kg administered once weekly for 31 days; assay type: functional, organism-based; parameters: dose 0.25 mg/kg; details: Homo sapiens
In short: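 PC-3 prostate cancer xenograft. Dosing at 0.25 mg/kg once weekly. Tumor volume tracked to day 31 against vehicle control. Significance by one-way ANOVA with Dunnett's multiple comparison test to vehicle.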

| SMILES | pIC50 (Endothelin-1 receptor) | inhibition in vivo at 2 mg/kg (PC-3 [1]) [%] | pIC50 [2] | Ratio IC50 (Homo sapiens) | Activity (PC-3 [3]) |
| --- | --- | --- | --- | --- | --- |
| CN(Cc1cc(-c2ncco2)ccc1-c1ccccc1S(=O)(=O)Nc1ccno1)C(=O)CC(C)(C)C | 9.00 | 50 | 5.22 | 8980 |  |
| CC(=O)CC(=O)CCc1ccc(NC(=O)CCOCCOCCOCCOCCOc2ccc(CC(=O)N(C)Cc3cc(-c4ncco4)ccc3-c3ccccc3S(=O)(=O)Nc3ccno3)cc2)cc1 | 8.34 |  | 5.72 | 420 |  |
| CC(=O)CC(=O)CCc1ccc(NC(=O)CCOCCOCCOCCOCCOCCOCCOCCOCCOCCOCCOCCNC(=O)CCCC(=O)N(C)Cc2cc(-c3ncco3)ccc2-c2ccccc2S(=O)(=O)Nc2ccno2)cc1 | 8.11 |  | 5.35 | 564 |  |
| CC(=O)CC(=O)CCc1ccc(NC(=O)CCOCCOCCOCCOCC(=O)N(C)Cc2cc(-c3ncco3)ccc2-c2ccccc2S(=O)(=O)Nc2ccno2)cc1 | 8.80 |  | 5.95 | 1120 | inactive |
| CC(=O)CC(=O)CCc1ccc(NC(=O)CCOCCOCCOCCOCCOc2ccc(CCC(=O)N(C)Cc3cc(-c4ncco4)ccc3-c3ccccc3S(=O)(=O)Nc3ccno3)cc2)cc1 | 7.67 |  | 5.31 | 228 |  |
| CC(=O)CC(=O)CCc1ccc(NC(=O)CCOCCOCCOCCOc2ccc(-c3ccccc3S(=O)(=O)Nc3ccno3)c(CN(C)C(=O)CC(C)(C)C)c2)cc1 | 7.35 |  | < 5.00 |  |  |
| CC(=O)CC(=O)CCc1ccc(NC(=O)CCOCCOCCOCCOCCOCCOCCOCCC(=O)N(C)Cc2cc(-c3ncco3)ccc2-c2ccccc2S(=O)(=O)Nc2ccno2)cc1 | 8.10 |  | 5.33 | 564 |  |
